Experimental data published in article PMC3426663 (Xenobiotica; the fate of foreign compounds in biological …, 2012).

Legend:
[1] = test system: human liver microsomes (HLMs); experiment: Identification of Ket and norKet metabolites in HLM incubates; assay type: in vitro ADME; settings: HLMs 0.5 mg/ml; for metabolite found in HLM incubates of (R,S)-Ket: (R,S)-Ket 10 μM, Fig. 2A; for metabolite found in HLM incubates of (R,S)-norKet: (R,S)-norKet 10 μM, Fig. 2
expressed CYP2B6 = biological target: T1, expressed CYP2B6 (Homo sapiens, UniProt P20813); experiment: Incubation with expressed CYP2B6; assay type: in vitro ADME; settings: for Vmax: expressed CYP2B6 13 pmol, 37°C, 15 min; for depletion of substrate from the incubation mixture: data not shown
T1 sequence (P20813 1-491): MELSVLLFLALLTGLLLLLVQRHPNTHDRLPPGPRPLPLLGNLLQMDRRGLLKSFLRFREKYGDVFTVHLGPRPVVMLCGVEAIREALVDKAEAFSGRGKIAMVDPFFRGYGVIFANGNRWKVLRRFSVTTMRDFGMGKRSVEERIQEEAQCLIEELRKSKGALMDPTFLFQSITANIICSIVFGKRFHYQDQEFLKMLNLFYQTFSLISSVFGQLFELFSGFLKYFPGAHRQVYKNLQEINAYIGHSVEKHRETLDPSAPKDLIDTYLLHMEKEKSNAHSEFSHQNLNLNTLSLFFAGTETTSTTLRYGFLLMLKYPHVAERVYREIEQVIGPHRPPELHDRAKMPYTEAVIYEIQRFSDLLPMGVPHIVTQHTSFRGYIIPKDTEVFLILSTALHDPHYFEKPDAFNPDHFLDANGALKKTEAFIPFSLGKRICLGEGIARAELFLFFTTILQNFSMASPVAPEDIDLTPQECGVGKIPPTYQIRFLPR

[2] = BPD patients 3 days after dosing of (R,S)-Ket; ref Zhao et al., 2012; cited from earlier work
expressed CYP2A6 = biological target: T2, expressed CYP2A6 (Homo sapiens, UniProt P11509); experiment: Incubation with expressed CYP2A6; assay type: in vitro ADME; settings: for Vmax: expressed CYP2A6 13 pmol, 37°C, 15 min; for depletion of substrate from the incubation mixture: expressed CYP2A6, data not shown
T2 sequence (P11509 1-494): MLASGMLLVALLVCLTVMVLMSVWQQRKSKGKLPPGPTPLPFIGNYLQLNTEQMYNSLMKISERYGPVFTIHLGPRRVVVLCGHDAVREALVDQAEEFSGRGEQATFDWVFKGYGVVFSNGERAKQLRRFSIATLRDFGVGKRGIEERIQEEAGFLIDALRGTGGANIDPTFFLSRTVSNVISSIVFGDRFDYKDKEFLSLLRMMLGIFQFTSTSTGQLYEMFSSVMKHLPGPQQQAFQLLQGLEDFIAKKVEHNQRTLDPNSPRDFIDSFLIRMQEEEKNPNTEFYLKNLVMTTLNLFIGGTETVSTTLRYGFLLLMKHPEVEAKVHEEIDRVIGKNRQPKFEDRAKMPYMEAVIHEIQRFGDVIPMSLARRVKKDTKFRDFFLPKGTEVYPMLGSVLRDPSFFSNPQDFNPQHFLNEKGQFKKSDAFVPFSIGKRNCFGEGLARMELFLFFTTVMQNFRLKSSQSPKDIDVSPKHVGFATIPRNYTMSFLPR

expressed CYP3A5 = expressed CYP3A5 (Homo sapiens, UniProt P20815); experiment: Incubation with expressed CYP3A5; assay type: in vitro ADME; settings: expressed CYP3A5 13 pmol, 37°C, 15 min
[3] = test system: expressed human P450s (1A2, 2A6, 2B6, 2C8, 2C9, 2C19, 2D6, 2E1, 3A4, and 3A5); experiment: Incubation with panel of 10 expressed CYPs; assay type: in vitro ADME; settings: for disappearance of substrate, other isoforms (no appreciable effect, cutoff): expressed isoforms other than CYP2A6, CYP2B6, CYP2C19
Outline: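 Qualitative isoform screen. Baculovirus-insect cell-expressed human CYP1A2, 2A6, 2B6, 2C8, 2C9, 2C19, 2D6, 2E1, 3A4 or 3A5 with oxidoreductase (13–26 pmol) was incubated at 37°C with 10 μM (R)- or (S)-ketamine, or (R,S)-, (R)- or (S)-norketamine. The NADPH-generating system contained NADP, glucose 6-phosphate, MgCl2 and glucose-6-phosphate dehydrogenase. Ketamine incubations ran 15 min. Products measured by LC/MS/MS.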

expressed CYP2C19 = expressed CYP2C19 (Homo sapiens, UniProt P33261); experiment: Incubation with expressed CYP2C19; assay type: in vitro ADME; settings: data not shown
[4] = formation of metabolite from (R)-norKet
[5] = formation of metabolite from (S)-norKet

expressed CYP3A5, sequence (P20815 whole entry, canonical isoform): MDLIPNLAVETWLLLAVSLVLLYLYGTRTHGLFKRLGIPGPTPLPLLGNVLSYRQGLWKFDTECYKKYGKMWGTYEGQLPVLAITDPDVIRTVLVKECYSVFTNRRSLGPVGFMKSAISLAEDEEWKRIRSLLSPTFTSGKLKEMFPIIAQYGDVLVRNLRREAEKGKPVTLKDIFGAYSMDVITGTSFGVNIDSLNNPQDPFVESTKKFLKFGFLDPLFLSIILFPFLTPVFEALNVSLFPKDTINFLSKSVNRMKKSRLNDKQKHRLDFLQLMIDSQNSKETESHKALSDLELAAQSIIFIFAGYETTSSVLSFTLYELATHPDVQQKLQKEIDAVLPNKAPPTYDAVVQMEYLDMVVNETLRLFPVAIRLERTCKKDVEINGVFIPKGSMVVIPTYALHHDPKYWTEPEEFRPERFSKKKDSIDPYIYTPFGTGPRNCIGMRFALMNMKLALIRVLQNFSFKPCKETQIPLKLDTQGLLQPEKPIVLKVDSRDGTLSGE
expressed CYP2C19, sequence (P33261 whole entry): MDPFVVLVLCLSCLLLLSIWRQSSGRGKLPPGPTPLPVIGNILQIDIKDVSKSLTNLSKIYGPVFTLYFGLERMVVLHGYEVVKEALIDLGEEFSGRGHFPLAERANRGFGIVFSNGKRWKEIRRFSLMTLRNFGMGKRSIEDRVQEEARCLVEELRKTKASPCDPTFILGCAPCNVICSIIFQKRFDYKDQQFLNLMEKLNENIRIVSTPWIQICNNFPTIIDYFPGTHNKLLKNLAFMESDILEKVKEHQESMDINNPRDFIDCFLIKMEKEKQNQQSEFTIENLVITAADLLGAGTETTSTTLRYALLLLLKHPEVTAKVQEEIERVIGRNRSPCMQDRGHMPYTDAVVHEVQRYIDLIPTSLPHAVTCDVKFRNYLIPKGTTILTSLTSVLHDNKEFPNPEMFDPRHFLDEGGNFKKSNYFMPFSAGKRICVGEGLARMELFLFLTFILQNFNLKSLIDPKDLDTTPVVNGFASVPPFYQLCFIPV

| SMILES | metabolite found in HLM incubates of (R,S)-Ket [1] | Vmax (expressed CYP2B6; [4]) [pmol/min/pmol P450] | Vmax (expressed CYP2B6; [5]) [pmol/min/pmol P450] | Vmax (expressed CYP2A6; [4]) [pmol/min/pmol P450] | Vmax (expressed CYP2A6; [5]) [pmol/min/pmol P450] | metabolite found in HLM incubates of (R,S)-norKet [1] | Vmax (expressed CYP3A5; [4]) [pmol/min/pmol P450] | Vmax (expressed CYP3A5; [5]) [pmol/min/pmol P450] | other results |
| --- | --- | --- | --- | --- | --- | --- | --- | --- | --- |
| NC1(c2ccccc2Cl)CCCCC1=O (racemic) [(R,S)-norKet, norketamine] | significant concentrations | – | – | – | – | – | – | – | – |
| CNC1(c2ccccc2Cl)CCCC(O)C1=O (single isomer, unassigned) [5a] | significant concentrations | – | – | – | – | – | – | – | decrease of substrate concentration in the incubates (expressed CYP2B6; substrate 5a, incubates containing CYP2B6): 42.5% |
| CNC1(c2ccccc2Cl)CCCC(O)C1=O (single isomer, unassigned) [5b] | significant concentrations | – | – | – | – | – | – | – | – |
| NC1(c2ccccc2Cl)CCCC(O)C1=O [4a, (2S,6S;2R,6R)-HNK] | significant concentrations | 0.76 | 0.56 | 8.18 | 3.9 | significant concentrations | 0.29 | 3.87 | plasma concentration [2]: > 8 ng/mL; N-demethylated metabolite formed (highest rate) (expressed CYP2B6; substrate 5a, expressed CYP2B6): 201.6 ng/mL; metabolite formation by other CYPs ([3]; substrate 5a, expressed CYPs other than CYP2B6, data not shown): < 13 ng/mL |
| NC1(c2ccccc2Cl)CCCC(O)C1=O [4b, (2S,6R;2R,6S)-HNK] | significant concentrations | – | – | – | – | not detected | – | – | generation from (S)- or (R)-norKet by any of the expressed CYPs ([3]; 10 expressed CYPs): not generated |
| NC1(c2ccccc2Cl)CCC(O)CC1=O [4c, (2S,5S;2R,5R)-HNK] | significant concentrations | 16.72 | 16.3 | 1.25 | 1.48 | significant concentrations | 0.038 | 0.30 | – |
| NC1(c2ccccc2Cl)CC(O)CCC1=O [4d, (2S,4S;2R,4R)-HNK] | trace amounts | 0.78 | 3.34 | 1.28 | 4.67 | trace amounts | 0.029 | 0.20 | – |
| NC1(c2ccccc2Cl)CC(O)CCC1=O [4e, (2S,4R;2R,4S)-HNK] | trace amounts | – | – | – | – | trace amounts | 0.087 | 3.14 | – |
| NC1(c2ccccc2Cl)CCC(O)CC1=O [4f, (2S,5R;2R,5S)-HNK] | significant concentrations | 3.98 | 0.30 | 0.44 | 0.33 | significant concentrations | 1.69 | 5.71 | Clint for formation from (R)-norKet relative to (S)-norKet (expressed CYP2B6; enzyme not given, Table 5, fits CYP2B6): ~ 10 fold |
| N[C@@]1(c2ccccc2Cl)CCCCC1=O [(R)-norKet] | – | – | – | – | – | – | – | – | depletion of substrate from the incubation mixture (expressed CYP2B6; expressed CYP2B6): 47.8%; depletion of substrate from the incubation mixture (expressed CYP2A6): 34.5%; depletion of substrate from the incubation mixture (expressed CYP2C19): 35.0%; disappearance of substrate, other isoforms (no appreciable effect, cutoff) ([3]; data not shown): < 24% |
| N[C@]1(c2ccccc2Cl)CCCCC1=O [(S)-norKet] | – | – | – | – | – | – | – | – | depletion of substrate from the incubation mixture (expressed CYP2B6; expressed CYP2B6): 41.6%; depletion of substrate from the incubation mixture (expressed CYP2A6): 41.0%; depletion of substrate from the incubation mixture (expressed CYP2C19): 27.3%; disappearance of substrate, other isoforms (no appreciable effect, cutoff) ([3]; data not shown): < 24% |
| NC1(c2ccccc2Cl)CCC=CC1=O (stereo not shown) [DHNK, 5,6-dehydronorketamine] | significant concentrations | 13.0 | 7.61 | 0.98 | 0.92 | significant concentrations | 0.079 | 1.96 | plasma concentration [2]: > 8 ng/mL |
